Measured values: publication PMC9924077 (Cell stem cell, 2022)

What was measured:
hiPSC-CMs = format: cell-based, human; conditions: for apparent risk in this study compared with actual clinical practice: hiPSC-CMs, Torsadogenic safety margin
[1] = risk of TdP arrhythmia at clinical exposures; cited from earlier work
[2] = tested on: hiPSC-derived cardiomyocytes; conditions: tested at concentrations exceeding 100 times the free Cmax; cited from earlier work
DCM and HCM hiPSC-CMs = format: cell-based, human; conditions: for asystole safety margin versus isogenic control: DCM RBM20 p.R634Q and PLN p.R14del, HCM MYBPC3 p.R943X and TPM1 p.K37E versus isogenic control hiPSC-CMs; for Torsadogenic safety margin in DCM and HCM hiPSC-CMs versus isogenic control: DCM and HCM lines versus HD.15S1 isogenic control
In short: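 Cells were HCM (TPM1, MYBPC3) and DCM (TNNT2, RBM20, PLN) hiPSC-CMs made by Cas9/ssODN knock-in and Sanger-verified, plus isogenic control. They were plated at 25,000/well for ≥4 days, dye-loaded with VF2.1.Cl/Hoechst for 50 min at 37°C, exposed to drug for 15 min at 37°C, and imaged at 33 Hz for 10 s. Design: 8 doses, 3 differentiation batches × 3 technical repeats. CNN arrhythmic/asystolic probability was fitted by binomial glm against log dose, with EC50 and 95% CI.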

[3] = healthy donor hiPSC-CMs, 8 concentrations

| Structure (SMILES) | apparent risk in this study compared with actual clinical practice (hiPSC-CMs) | CiPA TdP risk classification [1] | asystole safety margin versus isogenic control (DCM and HCM hiPSC-CMs) | further results |
| --- | --- | --- | --- | --- |
| CC(C)COCC(CN(Cc1ccccc1)c1ccccc1)N1CCCC1 (stereo not drawn) [bepridil, Bepridil] | appeared less | high-risk |  | response in hiPSC-derived cardiomyocytes in previous studies [2]: non-arrhythmic responses |
| CN(CCOc1ccc(NS(C)(=O)=O)cc1)CCc1ccc(NS(C)(=O)=O)cc1 [dofetilide, Dofetilide] |  |  | heightened propensity to cause asystole |  |
| O=C(CCCN1CC=C(n2c(=O)[nH]c3ccccc32)CC1)c1ccc(F)cc1 [droperidol, Droperidol] | riskier | intermediate risk | heightened propensity to cause asystole | Torsadogenic safety margin in DCM and HCM hiPSC-CMs versus isogenic control (DCM and HCM hiPSC-CMs): trended towards increased risk |
| CCCCCCCN(CC)CCCC(O)c1ccc(NS(C)(=O)=O)cc1 (stereo not drawn) [ibutilide, Ibutilide] |  | high | heightened propensity to cause asystole | arrhythmia probability (CNN) versus dose (hiPSC-CMs; [3]): continuous, dose-dependent increase in arrhythmia probability; Torsadogenic safety margin in DCM and HCM hiPSC-CMs versus isogenic control (DCM and HCM hiPSC-CMs): trended towards increased risk |
| Cc1cccc(C)c1OCC(C)N (stereo not drawn) [mexiletine, Mexiletine] | riskier | low-no risk |  |  |
| COC(=O)C1=C(C)NC(C)=C(C(=O)OC)C1c1ccccc1[N+](=O)[O-] [nifedipine, Nifedipine] |  |  |  | asystole (probability of asystole class, CNN) versus dose (hiPSC-CMs; [3]): dose-dependent induction of asystole |
| Cc1nccn1CC1CCc2c(c3ccccc3n2C)C1=O (stereo not drawn) [ondansetron, Ondansetron] |  | intermediate |  |  |
| COc1ccccc1OCC(O)CN1CCN(CC(=O)Nc2c(C)cccc2C)CC1 (stereo not drawn) [ranolazine, Ranolazine] | riskier | low-no risk |  |  |
